Columns and labels:
[1] = DPPH radical scavenging assay; conditions: 10 μL sample + 190 μL DPPH, 30 min, 37 °C
Outline: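 10 μL sample mixed with 190 μL DPPH solution in microplate and held 30 min at 37 °C. Absorbance read spectrophotometrically. % scavenging = (1 − Abs/Abc) × 100, where Abc is the reagent-only negative control; SC50 also described. Ascorbic acid as standard. Triplicate.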

S. setubal = experiment: Antibacterial assay of isolated compounds, S. setubal; type: cell-based; conditions: cefixime positive control
Salmonella typhi = experiment: Antibacterial assay of isolated compounds, S. typhi; type: cell-based; conditions: cefixime positive control
[2] = Total antioxidant capacity; conditions: sample 4 mg/mL in DMSO, ascorbic acid equivalents
Outline: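 100 μL sample (4 mg/mL in DMSO) mixed with 900 μL phosphomolybdenum reagent (0.6 M H2SO4, 28 mM sodium phosphate, 4 mM ammonium molybdate). Heated 90 min at 95 °C, cooled to room temperature, and 200 μL read at 630 nm. Quantified against an ascorbic acid calibration curve as μg AAE/mg extract. Triplicate.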

α-amylase = experiment: α-Amylase inhibition assay; type: biochemical; conditions: 10 μL sample, 4 mg/mL in DMSO
Outline: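 Mix in pH 6.8 phosphate buffer: α-amylase (0.14 U/mL), 10 μL sample (4 mg/mL in DMSO) and starch (2 mg/mL); 30 min at 50 °C. Stopped with 1 M HCl, then iodine/KI reagent (5 mM each) added. Read at 540 nm. Acarbose positive control at 5−200 μg/mL. Sample-free well taken as 100% activity; blank lacked sample and enzyme.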

S. aureus (ATCC # 6538) = experiment: Antibacterial disc diffusion, S. aureus; type: cell-based, Staphylococcus aureus; conditions: isolated compounds; cefixime positive control
Total reducing power = conditions: sample 4 mg/mL in DMSO, ascorbic acid equivalents
Outline: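 200 μL sample (4 mg/mL in DMSO) mixed with 400 μL phosphate buffer (0.2 mol/L, pH 6.6) and 1% potassium ferricyanide; 20 min at 50 °C. Added 10% trichloroacetic acid and centrifuged 10 min at 3000 rpm. 200 μL of upper layer mixed with 0.1% FeCl3 and read at 630 nm. Expressed as μg ascorbic acid equivalent/mg extract from a calibration curve. Triplicate.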

lipase = experiment: Lipase inhibition assay; type: biochemical; conditions: 50 μL sample, 4 mg/mL in DMSO
Outline: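 Lipase dissolved at 10 mg/mL in ultrapure water, spun 5 min at 16,000 rpm; supernatant used. Assay buffer 100 mM Tris, pH 8.2. Mix: 350 μL buffer, 150 μL lipase, 50 μL sample (4 mg/mL in DMSO). Started with 450 μL substrate: 0.08% v/v olive oil in 5 mM sodium acetate pH 5.0 with 1% Triton X-100. Incubated 2 h at 37 °C, spun, read at 400 nm. Orlistat standard. % inhibition = (OD blank − OD sample)/OD blank × 100.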

M. luteus = experiment: Antibacterial assay of isolated compounds, M. luteus; type: cell-based; conditions: cefixime positive control
urease = experiment: Urease inhibition assay; type: biochemical; conditions: 10 μL sample, 4 mg/mL in DMSO
Outline: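 Mix: 25 μL urease, 50 μL phosphate buffer (3 mM, pH 4.5, containing 100 mM urea) and 10 μL sample (4 mg/mL in DMSO); 15 min at 30 °C. Ammonia detected by phenol–nitroprusside reagent plus alkaline hypochlorite, then 50 min at 30 °C. Read at 630 nm. Thiourea as control. % inhibition = (OD blank − OD sample)/OD blank × 100.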

E. aerogenes = experiment: Antibacterial assay of isolated compounds, E. aerogenes; type: cell-based, Escherichia aerogenes; conditions: cefixime positive control

Compound | DPPH % (free-radical scavenging) [1] [%] | antibacterial ZOI, S. setubal (S. setubal) [mm] | antibacterial ZOI, S. typhi (Salmonella typhi) [mm] | TAC [2] [μgAAE/mg extract] | amylase inhibition (%) (α-amylase) | antibacterial ZOI, S. aureus (S. aureus (ATCC # 6538)) [mm] | TRP (Total reducing power) [μgAAE/mg extract] | lipase inhibition (%) (lipase) | antibacterial ZOI, M. luteus (M. luteus) [mm] | urease inhibition (%) (urease) | antibacterial ZOI, E. aerogenes (E. aerogenes) [mm] | further results
CCCCCCCCCCCCCCCCCCCCCCCCCCCCCCO [compound 2, 1-triacontanol] | 59.4 ± 2.1 | 15 ± 1.2 | 10 ± 1.3 | 89.5 ± 1.6 | 29.9 ± 1.4 | 9 ± 1.3 | 55.2 ± 1.8 | 50.8 ± 0.9 | 10 ± 0.9 | 82.5 ± 0.8 | 15 ± 1.4 | antibacterial ZOI, S. setubal (S. setubal; listed as 1-triacontanol): 15 mm; TAC ([2]; listed as 1-triacontanol): 89.5 μgAAE/mg extract; antibacterial ZOI, E. aerogenes (E. aerogenes; listed as 1-triacontanol): 15 mm
O=C(O)c1cccc(O)c1 [compound 6, 3-hydroxybenzoic acid] | 65.8 ± 1.6 | 14 ± 1.7 | 16 ± 1.5 | 66.6 ± 1.5 | 31.5 ± 0.8 | 15 ± 1.6 | 62.5 ± 1.3 | 51.9 ± 0.7 | 15 ± 1.2 | 59.8 ± 0.6 | 15 ± 1.4 | DPPH % (free-radical scavenging) ([1]; listed as 3-Hydroxybenzoic acid): 65.8%
C[C@H]1[C@H](C)CC[C@]2(C(=O)O)CC[C@]3(C)C(=CC[C@@H]4[C@@]5(C)CC[C@H](O)C(C)(C)[C@@H]5CC[C@]43C)[C@H]12 [compound 5, 3β-hydroxy-urs-12-en-28-oic acid] | 58.6 ± 1.7 | 13 ± 1.2 | 16 ± 1.8 | 70.4 ± 1.8 | 48.9 ± 0.6 | 13 ± 1.3 | 76.2 ± 1.5 | 76.6 ± 0.8 | 14 ± 1.4 | 78.8 ± 0.5 | 12 ± 1.3 | antibacterial ZOI, S. typhi (Salmonella typhi; listed as ursolic acid): 16 mm
O=C(O)c1ccccc1 [compound 4, benzoic acid] | 50.8 ± 1.6 | 15 ± 1.7 | 15 ± 1.5 | 60.6 ± 1.8 | 36.5 ± 0.9 | 12 ± 1.6 | 59.5 ± 1.5 | 58.9 ± 0.7 | 13 ± 1.2 | 65.8 ± 0.6 | 12 ± 1.4 | antibacterial ZOI, S. typhi (Salmonella typhi; listed as benzoic acid): 15 mm
C=C(C)[C@@H]1CC[C@]2(C)CC[C@]3(C)[C@H](CC[C@@H]4[C@@]5(C)CC[C@H](O)C(C)(C)[C@@H]5CC[C@]43C)[C@@H]12 [compound 1, lup-20(29)-en-3β-ol] | 68.8 ± 1.1 | 12 ± 1.3 | 18 ± 1.3 | 55.5 ± 1.3 | 16.0 ± 0.4 | 14 ± 1.2 | 96.9 ± 1.6 | 84.0 ± 0.8 | 15 ± 1.1 | 85.8 ± 0.9 | 14 ± 1.1 | DPPH % (free-radical scavenging) ([1]; listed as lupeol): 68.8%; antibacterial ZOI, S. typhi (Salmonella typhi; listed as lupeol): 18 mm; TRP (Total reducing power; listed as lupeol): 96.9 μgAAE/mg extract
COC(=O)c1ccccc1 [compound 3, methyl benzoate] | 49.4 ± 1.9 | 13 ± 1.1 | 10 ± 1.1 | 82.5 ± 1.3 | 26.2 ± 0.5 | 7 ± 0.8 | 45.2 ± 1.6 | 50.3 ± 0.5 | 14 ± 1.1 | 55.1 ± 1.2 | 15 ± 1.1 | TAC ([2]; listed as methyl benzoate): 82.5 μgAAE/mg extract

From PMC8811920 (ACS Omega, 2022)
